Columns and labels:
P388 = assay: Growth inhibitory activity against murine P388 leukemia cells; format: functional, cell-based; conditions: Mus musculus
Procedure, shortened: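 P388 murine leukemia cells plated at 4.5 × 10³/well and exposed to drug for 3 days. Growth read by [3H]TdR uptake. IC50 is the concentration reducing cell number to 50% of control. Independent assays done in duplicate.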

[1] = system: Lewis lung carcinoma cell line; assay: Growth inhibitory activity against murine Lewis lung carcinoma cell line; format: functional, cell-based; conditions: Mus musculus
Procedure, shortened: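 Lewis lung carcinoma cells seeded at 10³/well and cultured 4 days with drug. Growth measured by sulforhodamine assay. IC50 is the concentration reducing cell number to 50% of control cultures. Independent duplicate assays.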

[2] = Ratio of growth inhibitory activity against human Jurkat leukemia cell line (JLA- resistant to amsacrine) to that of Jurkat leukemia cell line; format: functional
Procedure, shortened: (§1)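 Parent Jurkat (JL_C) cells and the amsacrine-resistant (JL_A) or doxorubicin-resistant (JL_D) sublines each seeded at 3.75 × 10³/well. Cultured 4 days with drug and read by sulforhodamine assay. The ratio is the subline IC50 divided by the JL_C IC50. Duplicate independent assays.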

Jurkat = assay: Growth inhibitory activity against human Jurkat leukemia cell line (JLC); format: functional, cell-based
Procedure, shortened: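 Human Jurkat leukemia (JL_C) cells seeded at 3.75 × 10³/well and grown 4 days with drug. Growth read by sulforhodamine assay. IC50 is the drug concentration that reduces cell number to 50% of control cultures. Independent assays run in duplicate.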

[3] = Ratio of growth inhibitory activity against human Jurkat leukemia cell line (JLD- resistant to doxorubicin) to that of Jurkat leukemia cell line; format: functional; procedure, shortened: as §1
Mus musculus [4] = assay: In vivo antitumor activity against subcutaneous Colon 38 tumors in mice determined as delay in growth after 2.6 mg/kg/day single dose; format: functional
Procedure, shortened: (§2)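 Colon 38 fragments (1 mm³) implanted subcutaneously in one flank of BDF1 mice. Treated at a tumor diameter of about 4-6 mm (7-8 days), five mice per group. A single intraperitoneal dose was given as the hydrochloride in distilled water, 0.01 mL/g. Calipers three times weekly, volume = 0.52a²b. Growth delay is the time for mean volume to reach 4-fold the pretreatment volume.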

Mus musculus [5] = assay: Number of mice(with Colon 38 tumors) cured after treatment of 2.6 mg/kg/day single dose out of 5 mice; format: functional
Procedure, shortened: (§3)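 BDF1 mice bearing subcutaneous Colon 38 tumors (flank implants of 1 mm³ fragments) were treated at a diameter of about 4-6 mm. They received one intraperitoneal dose of the hydrochloride salt in distilled water, 0.01 mL/g. A cure is a mouse with no measurable tumor 20 days after treatment began, reported over the total mice per group.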

Mus musculus [6] = assay: In vivo antitumor activity against subcutaneous Colon 38 tumors in mice determined as delay in growth after 3.9 mg/kg/day single dose; format: functional; procedure, shortened: as §2
Mus musculus [7] = assay: Number of mice(with Colon 38 tumors) cured after treatment of 3.9 mg/kg/day single dose out of 5 mice; format: functional; procedure, shortened: as §3
Mus musculus [8] = assay: In vivo antitumor activity against subcutaneous Colon 38 tumors in mice determined as delay in growth after 30 mg/kg/day single dose; format: functional
Mus musculus [9] = assay: Number of mice(with Colon 38 tumors) cured after treatment of 30 mg/kg/day single dose out of 5 mice; format: functional
Mus musculus [10] = assay: In vivo antitumor activity against subcutaneous Colon 38 tumors in mice determined as delay in growth after 65 mg/kg/day dose given as 2 times in a day for 2 days; format: functional
Mus musculus [11] = assay: Number of mice(with Colon 38 tumors) cured after treatment of 65 mg/kg/day dose given as 2 times in a day for 2 days out of 5 mice; format: functional
Mus musculus [12] = assay: Number of mice(with Colon 38 tumors) cured after treatment of 8.9 mg/kg/day single dose out of 5 mice; format: functional; procedure, shortened: as §3
Mus musculus [13] = assay: In vivo antitumor activity against subcutaneous Colon 38 tumors in mice determined as delay in growth after 8.9 mg/kg/day single dose; format: functional; procedure, shortened: as §2
Mus musculus [14] = assay: In vivo antitumor activity against subcutaneous Colon 38 tumors in mice determined as delay in growth after 5.9 mg/kg/day single dose; format: functional; procedure, shortened: as §2
Mus musculus [15] = assay: Number of mice(with Colon 38 tumors) cured after treatment of 13.3 mg/kg/day single dose out of 5 mice; format: functional; procedure, shortened: as §3
Mus musculus [16] = assay: Number of mice(with Colon 38 tumors) cured after treatment of 5.9 mg/kg/day single dose out of 5 mice; format: functional; procedure, shortened: as §3
Mus musculus [17] = assay: In vivo antitumor activity against subcutaneous Colon 38 tumors in mice determined as delay in growth after 13.3 mg/kg/day single dose; format: functional; procedure, shortened: as §2
Mus musculus [18] = assay: Number of mice(with Colon 38 tumors) cured after treatment of 3.9 mg/kg/day single dose out of 4 mice; format: functional; procedure, shortened: as §3
Mus musculus [19] = assay: Number of mice(with Colon 38 tumors) cured after treatment of 5.9 mg/kg/day single dose out of 10 mice; format: functional; procedure, shortened: as §3
Mus musculus [20] = assay: Number of mice(with Colon 38 tumors) cured after treatment of 8.9 mg/kg/day single dose out of 4 mice; format: functional; procedure, shortened: as §3
Mus musculus [21] = assay: In vivo antitumor activity against subcutaneous Colon 38 tumors in mice determined as delay in growth after 200 mg/kg/day dose given as 2 times in a day for 7 days; format: functional
Mus musculus [22] = assay: Number of mice(with Colon 38 tumors) cured after treatment of 200 mg/kg/day dose given as 2 times in a day for 7 days out of 5 mice; format: functional
Mus musculus [23] = assay: Number of mice(with Colon 38 tumors) cured after treatment of 13.3 mg/kg/day dose given as 3 times in a day for 4 days out of 5 mice; format: functional
Mus musculus [24] = assay: In vivo antitumor activity against subcutaneous Colon 38 tumors in mice determined as delay in growth after 13.3 mg/kg/day dose given as 3 times in a day for 4 days; format: functional
Mus musculus [25] = assay: In vivo antitumor activity against subcutaneous Colon 38 tumors in mice determined as delay in growth after 3.9 mg/kg/day dose given as 3 times in a day for 4 days; format: functional
Mus musculus [26] = assay: Number of mice(with Colon 38 tumors) cured after treatment of 3.9 mg/kg/day dose given as 3 times in a day for 4 days out of 5 mice; format: functional
Mus musculus [27] = assay: In vivo antitumor activity against subcutaneous Colon 38 tumors in mice determined as delay in growth after 2.6 mg/kg/day dose given as 3 times in a day for 4 days; format: functional
Mus musculus [28] = assay: Number of mice(with Colon 38 tumors) cured after treatment of 2.6 mg/kg/day dose given as 3 times in a day for 4 days out of 5 mice; format: functional
Mus musculus [29] = assay: In vivo antitumor activity against subcutaneous Colon 38 tumors in mice determined as delay in growth after 45 mg/kg/day dose given as 3 times in a day for 4 days; format: functional
Mus musculus [30] = assay: Number of mice(with Colon 38 tumors) cured after treatment of 45 mg/kg/day dose given as 3 times in a day for 4 days out of 5 mice; format: functional
Mus musculus [31] = assay: Number of mice(with Colon 38 tumors) cured after treatment of 65 mg/kg/day dose given as 3 times in a day for 4 days out of 5 mice; format: functional
Mus musculus [32] = assay: In vivo antitumor activity against subcutaneous Colon 38 tumors in mice determined as delay in growth after 65 mg/kg/day dose given as 3 times in a day for 4 days; format: functional

| SMILES | IC50 (P388) [µM] | IC50 [1] [µM] | Ratio [2] | IC50 (Jurkat) [µM] | Ratio [3] | further results |
| --- | --- | --- | --- | --- | --- | --- |
| CN(C)CCNC(=O)c1cn(CCN(C)C)c(=O)c2cc3ccccc3nc12 | 0.054 | 0.05 | 0.8 | 0.123 | 1.1 | – |
| COc1ccc(-n2cc(C(=O)NCCN(C)C)c3nc4c(C)cccc4cc3c2=O)cc1OC | 0.012 | 0.0044 | 1.3 | 0.0094 | 1.5 | Growth delay (Mus musculus [4]): 16 days; Cures (Mus musculus [5]): 0; Growth delay (Mus musculus [6]): >20 days; Cures (Mus musculus [7]): 4 |
| Cc1cccc2cc3c(O)ncc(C(=O)NCCN(C)C)c3nc12 | 0.011 | 0.01 | 1.9 | 0.026 | 2.6 | Growth delay (Mus musculus [8]): 14 days; Cures (Mus musculus [9]): 0 |
| Cc1cc2c3c(cccc3n1)C(=O)c1cccc(C(=O)NCCN(C)C)c1-2 | – | – | 2.5 | – | 2.5 | Growth delay (Mus musculus [10]): >20 days; Cures (Mus musculus [11]): 5 |
| CN(C)CCNC(=O)c1cn(C)c(=O)c2cc3ccccc3nc12 | 0.014 | – | – | – | – | – |
| Cc1cccc2cc3c(=O)n([C@@H](C)c4ccccc4)cc(C(=O)NCCN(C)C)c3nc12 | 0.59 | 0.161 | 0.8 | 1.07 | 1.1 | – |
| Cc1cccc2cc3c(NCCN(C)C)ncc(C(=O)NCCN(C)C)c3nc12 | 0.0024 | – | – | – | – | Cures (Mus musculus [12]): 0; Growth delay (Mus musculus [13]): 6 days |
| CCCCn1cc(C(=O)NCCN(C)C)c2nc3c(C)cccc3cc2c1=O | 0.014 | 0.015 | 2.3 | 0.051 | 3 | Growth delay (Mus musculus [14]): 18 days; Cures (Mus musculus [15]): 5; Cures (Mus musculus [16]): 0; Growth delay (Mus musculus [17]): >20 days |
| Cc1cccc2cc3c(=O)n(CCN(C)C)cc(C(=O)NCCN(C)C)c3nc12 | 0.0068 | 0.0037 | 0.7 | 0.0085 | 0.9 | Growth delay (Mus musculus [14]): 14 days; Cures (Mus musculus [16]): 0 |
| Cc1cccc2cc3c(=O)n(C)cc(C(=O)NCCN(C)C)c3nc12 | 0.0021 | 0.0017 | 5.6 | 0.0067 | 7.9 | Growth delay (Mus musculus [14]): >20 days; Cures (Mus musculus [18]): 4; Cures (Mus musculus [19]): 10; Cures (Mus musculus [20]): 4; Growth delay (Mus musculus [6]): >20 days; Growth delay (Mus musculus [13]): >20 days |
| Cc1cccc2cc3c(=O)n(CCN(C)CCCN(C)CCn4cc(C(=O)NCCN(C)C)c5nc6c(C)cccc6cc5c4=O)cc(C(=O)NCCN(C)C)c3nc12 | 0.022 | 0.0047 | 0.3 | 0.001 | 0.4 | – |
| CN(C)CCNC(=O)c1cccc2cc3ccccc3nc12 | 0.071 | – | – | – | – | Growth delay (Mus musculus [21]): 13 days; Cures (Mus musculus [22]): 0 |
| COc1cc(NS(C)(=O)=O)ccc1Nc1c2ccccc2nc2ccccc12 [AMSACRINE] | – | – | – | – | – | Cures (Mus musculus [23]): 0; Growth delay (Mus musculus [24]): 2 days |
| CC[C@@]1(O)C(=O)OCc2c1cc1n(c2=O)Cc2cc3ccccc3nc2-1 [CAMPTOTHECIN] | – | – | 2 | – | 1.4 | – |
| COc1cccc2c1C(=O)c1c(O)c3c(c(O)c1C2=O)C[C@@](O)(C(C)=O)C[C@@H]3O[C@H]1C[C@H](N)[C@H](O)[C@H](C)O1 [DAUNORUBICIN] | – | – | – | – | – | Growth delay (Mus musculus [25]): 0 days; Cures (Mus musculus [26]): 0 |
| COc1cccc2c1C(=O)c1c(O)c3c(c(O)c1C2=O)C[C@@](O)(C(=O)CO)C[C@@H]3O[C@H]1C[C@H](N)[C@H](O)[C@H](C)O1 [DOXORUBICIN] | – | – | 4.4 | – | 13 | Growth delay (Mus musculus [27]): 8 days; Cures (Mus musculus [28]): 0 |
| COc1cc([C@@H]2c3cc4c(cc3[C@@H](O[C@@H]3O[C@@H]5CO[C@@H](C)O[C@H]5[C@H](O)[C@H]3O)[C@H]3COC(=O)[C@H]23)OCO4)cc(OC)c1O [ETOPOSIDE] | 0.15 | 0.18 | 13 | 0.16 | 90 | Growth delay (Mus musculus [29]): 1.5 days; Cures (Mus musculus [30]): 0 |
| CCc1c2c(nc3ccc(OC(=O)N4CCC(N5CCCCC5)CC4)cc13)-c1cc3c(c(=O)n1C2)COC(=O)[C@]3(O)CC [IRINOTECAN] | – | – | – | – | – | Cures (Mus musculus [31]): 0; Growth delay (Mus musculus [32]): 7 days |
| O=C1c2c(O)ccc(O)c2C(=O)c2c(NCCNCCO)ccc(NCCNCCO)c21 [MITOXANTRONE] | – | – | – | – | – | Growth delay (Mus musculus [25]): 2 days; Cures (Mus musculus [26]): 0 |
